Data reported in ChEMBL document CHEMBL1137220, “2-(2-(dimethylaminomethyl)phenoxy)-5-iodophenylamine: an improved serotonin transporter imaging agent” (J Med Chem, 2004).

How the values were obtained:
[1] = Distribution ratio in striatum and cerebellum was determined after 11 hrs of intravenous administration of the compound; [125I]- is used as radioactive isotope; type: ADME, tissue-based; conditions: rat
Outline: (§1)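 Rats, three per group, given 10 μCi tracer in 0.2 mL saline into the femoral vein under ether anesthesia, then killed by cardiac excision at the stated time. Brain regions were dissected, weighed and counted. Percent dose/g was calculated against a 1% diluted aliquot of the injected dose. The ratio is (region − cerebellum)/cerebellum on a % dose/g basis, with cerebellum as background.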

[2] = Biodistribution in rat blood was determined after 6 hours of intravenous administration of the compound; [125I]- is used as radioactive isotope; type: ADME, organism-based; conditions: in vivo
Outline: (§2)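 Rats under ether anesthesia, three per group, received 10 μCi tracer in 0.2 mL saline into the femoral vein. They were killed by cardiac excision under ether at each time point. Organs were removed, weighed and counted. Percent dose per organ was calculated against a 1%-of-injected-dose standard counted at the same time.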

[3] = Distribution ratio in hypothalamus and cerebellum was determined after 2 min of intravenous administration of the compound; [125I]- is used as radioactive isotope; type: ADME, tissue-based; conditions: rat
Outline: (§3)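 After femoral-vein injection of 10 μCi [¹²⁵I] tracer in 0.2 mL saline under ether anaesthesia (three rats per group), brain regions were dissected, weighed and counted: cortex (frontal plus occipital), hippocampus, hypothalamus and cerebellum. %dose/g was calculated against a diluted injected-dose standard. Ratio = (region − cerebellum)/cerebellum on a %dose/g basis, with cerebellum as the background region.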

[4] = Distribution ratio in hippocampus and cerebellum was determined after 120 min of intravenous administration of the compound; [125I]- is used as radioactive isotope; type: ADME, tissue-based; conditions: rat, 2 h; outline: as §3
[5] = Regional brain distribution in rat cortex was determined after 6 hours of intravenous administration of the compound; [125I]- is used as radioactive isotope; type: ADME; conditions: in vivo
Outline: (§4)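 Rats, three per group, injected with 10 μCi tracer in 0.2 mL saline via the femoral vein under ether anesthesia and killed by cardiac excision at the stated time. Cortex (frontal plus occipital), striatum, hippocampus, cerebellum and hypothalamus were dissected, weighed and gamma-counted. Values are % dose/g, calculated by comparison with counts of a 100-fold diluted aliquot of the injected dose.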

[6] = Regional brain distribution in rat hypothalamus was determined after 11 hours of intravenous administration of the compound; [125I]- is used as radioactive isotope; type: ADME, tissue-based; conditions: in vivo; outline: as §4
[7] = Biodistribution in rat skin was determined after 240 min of intravenous administration of the compound; [125I]- is used as radioactive isotope; type: ADME, organism-based, Zone of skin; conditions: in vivo, 4 h
Outline: (§5)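 Rats, three per group, under ether anaesthesia, received 10 μCi of [¹²⁵I]-labelled tracer in 0.2 mL saline into the femoral vein. They were killed by cardiac excision under ether at each time point. Organs were removed, weighed and counted. Percent dose per organ was calculated against counts of a 1% aliquot of the injected dose (100-fold diluted) counted at the same time.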

[8] = Biodistribution in rat skin was determined after 6 hours of intravenous administration of the compound; [125I]- is used as radioactive isotope; type: ADME, organism-based, Zone of skin; conditions: in vivo; outline: as §5
[9] = Regional brain distribution in rat cerebellum was determined after 24 hours of intravenous administration of the compound; [125I]- is used as radioactive isotope; type: ADME, tissue-based; conditions: in vivo; outline: as §4
[10] = Regional brain distribution in rat hippocampus was determined after 30 min of intravenous administration of the compound; [125I]- is used as radioactive isotope; type: ADME, tissue-based; conditions: in vivo, 0.5 h; outline: as §4
[11] = Biodistribution in rat spleen was determined after 240 min of intravenous administration of the compound; [125I]- is used as radioactive isotope; type: ADME, organism-based; conditions: in vivo, 4 h; outline: as §5
[12] = Biodistribution in rat brain was determined after 30 min of intravenous administration of the compound; [125I]- is used as radioactive isotope; type: ADME, organism-based; conditions: in vivo, 0.5 h; outline: as §2
[13] = Biodistribution in rat muscle was determined after 24 hours of intravenous administration of the compound; [125I]- is used as radioactive isotope; type: ADME, organism-based, Muscle tissue; conditions: in vivo; outline: as §5
[14] = Biodistribution in rat brain was determined after 120 min of intravenous administration of the compound; [125I]- is used as radioactive isotope; type: ADME, organism-based; conditions: in vivo, 2 h; outline: as §2
[15] = Biodistribution in rat thyroid was determined after 6 hours of intravenous administration of the compound; [125I]- is used as radioactive isotope; type: ADME, organism-based, Thyroid gland; conditions: in vivo; outline: as §5
[16] = Regional brain distribution in rat cortex was determined after 240 min of intravenous administration of the compound; [125I]- is used as radioactive isotope; type: ADME; conditions: in vivo, 4 h; outline: as §4
[17] = Distribution ratio in hippocampus and cerebellum was determined after 11 hrs of intravenous administration of the compound; [125I]- is used as radioactive isotope; type: ADME, tissue-based; conditions: rat; outline: as §3
[18] = Biodistribution in rat muscle was determined after 11 hours of intravenous administration of the compound; [125I]- is used as radioactive isotope; type: ADME, organism-based, Muscle tissue; conditions: in vivo; outline: as §5
[19] = Biodistribution in rat thyroid was determined after 60 min of intravenous administration of the compound; [125I]- is used as radioactive isotope; type: ADME, organism-based, Thyroid gland; conditions: in vivo, 1 h; outline: as §5
[20] = Regional brain distribution in rat hypothalamus was determined after 30 min of intravenous administration of the compound; [125I]- is used as radioactive isotope; type: ADME, tissue-based; conditions: in vivo, 0.5 h; outline: as §4
[21] = Distribution ratio in cortex and cerebellum was determined after 240 min of intravenous administration of the compound; [125I]- is used as radioactive isotope; type: ADME, tissue-based; conditions: rat, 4 h; outline: as §3
[22] = Distribution ratio in cortex and cerebellum was determined after 11 hrs of intravenous administration of the compound; [125I]- is used as radioactive isotope; type: ADME, tissue-based; conditions: rat; outline: as §3
[23] = Biodistribution in rat lung was determined after 24 hours of intravenous administration of the compound; [125I]- is used as radioactive isotope; type: ADME, organism-based; conditions: in vivo; outline: as §2
[24] = Regional brain distribution in rat hippocampus was determined after 2 min of intravenous administration of the compound; [125I]- is used as radioactive isotope; type: ADME, tissue-based; conditions: in vivo; outline: as §4
[25] = Distribution ratio in hypothalamus and cerebellum was determined after 120 min of intravenous administration of the compound; [125I]- is used as radioactive isotope; type: ADME, tissue-based; conditions: rat, 2 h; outline: as §3
[26] = Regional brain distribution in rat hypothalamus was determined after 2 min of intravenous administration of the compound; [125I]- is used as radioactive isotope; type: ADME, tissue-based; conditions: in vivo; outline: as §4
[27] = Biodistribution in rat muscle was determined after 30 min of intravenous administration of the compound; [125I]- is used as radioactive isotope; type: ADME, organism-based, Muscle tissue; conditions: in vivo, 0.5 h; outline: as §5
[28] = Regional brain distribution in rat hypothalamus was determined after 6 hours of intravenous administration of the compound; [125I]- is used as radioactive isotope; type: ADME, tissue-based; conditions: in vivo; outline: as §4
[29] = Distribution ratio in hippocampus and cerebellum was determined after 60 min of intravenous administration of the compound; [125I]- is used as radioactive isotope; type: ADME, tissue-based; conditions: rat, 1 h; outline: as §3
[30] = Regional brain distribution in rat cortex was determined after 11 hours of intravenous administration of the compound; [125I]- is used as radioactive isotope; type: ADME; conditions: in vivo; outline: as §4
[31] = Biodistribution in rat spleen was determined after 11 hours of intravenous administration of the compound; [125I]- is used as radioactive isotope; type: ADME, organism-based; conditions: in vivo; outline: as §5
[32] = Biodistribution in rat liver was determined after 60 min of intravenous administration of the compound; [125I]- is used as radioactive isotope; type: ADME, organism-based; conditions: in vivo, 1 h; outline: as §2
[33] = Regional brain distribution in rat cortex was determined after 120 min of intravenous administration of the compound; [125I]- is used as radioactive isotope; type: ADME; conditions: in vivo, 2 h; outline: as §4
[34] = Distribution ratio in hypothalamus and cerebellum was determined after 60 min of intravenous administration of the compound; [125I]- is used as radioactive isotope; type: ADME, tissue-based; conditions: rat, 1 h; outline: as §1

For `CN(C)Cc1ccccc1Oc1ccc(I)cc1N`, the Dose/g [1] was 0.14%, the Dose [2] was 3.29% and the Dose/g [3] was 0.24%. The Dose/g [4] was 2.19%, the Dose/g [5] was 0.04% and the Dose/g [6] was 0.01%. It also gave a Dose [7] of 12.6%, a Dose [8] of 15.5% and a Dose/g [9] of 0.0049%. The Dose/g [10] was 1.06%, the Dose [11] was 0.13% and the Dose [12] was 2.12%. The Dose [13] was 1.13%, the Dose [14] was 1.08% and the Dose [15] was 2.68%. It also gave a Dose/g [16] of 0.12%, a Dose/g [17] of 0.09% and a Dose [18] of 4.01%. For the same compound, the Dose [19] was 0.41%, the Dose/g [20] was 1.3% and the Dose/g [21] was 1.12%. For the same compound, the Dose/g [22] was 0%, the Dose [23] was 0.04% and the Dose/g [24] was 0.86%. It also gave a Dose/g [25] of 3.49%, a Dose/g [26] of 0.96% and a Dose [27] of 18.1%. It also gave a Dose/g [28] of 0.09%, a Dose/g [29] of 1.3% and a Dose/g [30] of 0.01%. It also gave a Dose [31] of 0.09%, a Dose [32] of 5.79% and a Dose/g [33] of 0.51%. The Dose/g [34] was 1.92%.
